Here are results for five compounds from ChEMBL document CHEMBL4266019, “Discovery and Structure-Activity-Relationship Study of N-Alkyl-5-hydroxypyrimidinone Carboxamides as Novel Antitubercular Agents Targeting Decaprenylphosphoryl-β-d-ribose 2'-Oxidase” (J Med Chem, 2018).

Each structure is given as a SMILES string. Where a chain is given by its changes, count along the chain named. Converted amounts (≈) assume the structure as drawn. The source made the active and inactive calls. No cut-off for these calls is given here.

For experiment [1], the system named is Mycobacterium tuberculosis. As to the kind of experiment: Antitubercular activity against Mycobacterium tuberculosis H37Rv harboring dprE1-dprE2 mutant after 10 days in absence of anhydrotetracycline. The experiment is classed as functional, organism-based. The essentials:
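DprE12–TetON1 strain (H37Rv with integrated attL5 plasmid constitutively expressing dprE1, dprE2, aftA, embC) washed and diluted to OD580nm 0.01 in drug-free 7H9-based medium. Half received anhydrotetracycline 500 ng/mL. Tested against 14-point 2-fold dilutions, 1% DMSO final, at 37 °C, 5% CO2. OD580nm read at day 10. BTZ043 and TCA1 served as positive controls.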

In experiment [2] the test system is T1, Decaprenylphosphoryl-beta-D-ribose oxidase (Mycobacterium tuberculosis (strain ATCC 25618 / H37Rv)), P9WJF1 [Y314H].
T1 sequence (whole entry): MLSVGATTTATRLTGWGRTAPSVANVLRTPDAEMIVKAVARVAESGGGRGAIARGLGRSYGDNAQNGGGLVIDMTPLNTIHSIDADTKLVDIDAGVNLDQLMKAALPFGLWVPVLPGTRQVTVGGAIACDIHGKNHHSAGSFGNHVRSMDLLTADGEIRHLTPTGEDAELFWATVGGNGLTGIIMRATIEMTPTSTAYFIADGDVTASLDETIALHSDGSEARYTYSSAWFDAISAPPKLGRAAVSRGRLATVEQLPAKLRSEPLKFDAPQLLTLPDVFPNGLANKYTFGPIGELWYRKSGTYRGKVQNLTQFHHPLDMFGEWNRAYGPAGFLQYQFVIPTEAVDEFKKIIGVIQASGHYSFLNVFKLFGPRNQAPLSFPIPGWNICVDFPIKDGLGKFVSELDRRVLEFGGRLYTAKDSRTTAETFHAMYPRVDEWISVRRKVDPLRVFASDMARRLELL
Briefly: Inhibition of DprE1 Y314H mutant in Mycobacterium tuberculosis H37Rv assessed as bacterial growth inhibition after 4 weeks. The essentials:
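Resistant mutants were selected by plating 10^7–10^9 H37Rv cells on 7H11/OADC containing 2×, 5× or 10× MIC, with drug-free plates for counts, at 37 °C for 4 weeks. Colonies from 10× MIC were regrown in 7H9/ADC and MIC-tested. Genomes were sequenced after CTAB DNA isolation.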

Experiment [3] relates to Mycobacterium tuberculosis H37Rv. Briefly: Ratio of MIC for inhibition of DprE1 Y314H mutant-mediated growth of Mycobacterium tuberculosis H37Rv to MIC for inhibition of DprE1-mediated growth of Mycobacterium tuberculosis H37Rv. In a few lines: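 Resistant mutants were selected by plating 10^7, 10^8 and 10^9 H37Rv cells on 7H11/OADC agar containing 2×, 5× and 10× MIC of the hit compound, then incubating at 37 °C for 4 weeks. Colonies from 10× MIC plates were grown in 7H9/ADC and MIC-tested against the parental strain. Whole-genome sequencing found the DprE1 Y314H mutation.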

For experiment [4], the system named is T2, Decaprenylphosphoryl-beta-D-ribose oxidase (Mycobacterium tuberculosis (strain ATCC 25618 / H37Rv)), P9WJF1 [Y314C].
T2 sequence (whole entry): T1 sequence (whole entry) with H314C
Briefly: Inhibition of DprE1 Y314C mutant in Mycobacterium tuberculosis H37Rv assessed as bacterial growth inhibition after 4 weeks.

For experiment [5], the system named is T3, Decaprenylphosphoryl-beta-D-ribose oxidase (Mycobacterium tuberculosis (strain ATCC 25618 / H37Rv)), P9WJF1 [P116S].
T3 sequence (whole entry): T1 sequence (whole entry) with P116S, H314Y
Briefly: Inhibition of DprE1 P116S mutant in Mycobacterium tuberculosis H37Rv assessed as bacterial growth inhibition after 4 weeks.

Experiment [6] concerns T4, Decaprenylphosphoryl-beta-D-ribose oxidase (Mycobacterium tuberculosis (strain ATCC 25618 / H37Rv)), P9WJF1 [N364S].
T4 sequence (whole entry): T1 sequence (whole entry) with H314Y, N364S
As to the kind of experiment: Inhibition of DprE1 N364S mutant in Mycobacterium tuberculosis H37Rv assessed as bacterial growth inhibition after 4 weeks.

As for `CC[C@@H](CO)NCCN[C@@H](CC)CO`, the result in experiment [1] was Active.

For `CC(NC(=O)c1nc(Cc2ccccc2C(F)(F)F)n(C)c(=O)c1O)c1ccccc1` (centres undefined), the result in experiment [1] was inactive. For `Cn1c(Cc2ccccc2C(F)(F)F)nc(C(=O)NCc2ccccc2)c(O)c1=O`, the MIC in experiment [2] is over 50 µM; in experiment [4] it was 25 µM (≈ 10.4 µg/mL); in experiment [5], 18.8 µM (≈ 7.85 µg/mL); in experiment [6], 2.34 µM (≈ 0.977 µg/mL). Further, the Ratio in experiment [3] is over 16. Regarding `CCOC(=O)NC(=O)c1ccsc1NC(=O)c1nc2ccccc2s1`, the result in experiment [1] was Active. Turning to `C[C@H]1COC2(CCN(c3nc(=O)c4cc(C(F)(F)F)cc([N+](=O)[O-])c4s3)CC2)O1`, in experiment [1], the result was Active.
